Assay results from different studies.
Compare with care: the assays were run in different laboratories.
ABL1: Tyrosine-protein kinase ABL1 (ABL1, Homo sapiens, UniProt P00519)
ABL1 Q252H phosphorylated: Tyrosine-protein kinase ABL1, phosphorylated (ABL1, Homo sapiens, UniProt P00519, Q252H)
ABL1 phosphorylated: Tyrosine-protein kinase ABL1, phosphorylated (ABL1, Homo sapiens, UniProt P00519)

The inhibition of `C=CC(=O)N1CCC([C@@H]2CCNc3c(C(N)=O)c(-c4ccc(Oc5ccccc5)cc4)nn32)CC1` is reported as 27% (Tyrosine-protein kinase ABL1, phosphorylated (ABL1, Homo sapiens, UniProt P00519, F317I); enzyme activity; inhibitor; 1 µM).
`[2H]c1cc(C)c(NC(=O)c2cnc(Nc3cc(N4CC[C@@H](N)C4)nc(C)n3)s2)c(Cl)c1` gave an inhibition of 86% (ABL1; enzyme activity; inhibitor; 1 nM).
`C#Cc1cc(-c2cc(Nc3nc(N[C@@H](C)c4ccc(F)cn4)ncc3Cl)n[nH]2)ccc1C=O` has an inhibition of 16.6% (Tyrosine-protein kinase ABL1 (ABL1, Homo sapiens, UniProt P00519, H396P); enzyme activity; inhibitor; 0.2 µM).
`Cc1ccc(NC(=O)c2ccnc(C(F)(F)F)c2)cc1-c1cc(OCCO)nc(N2CCOCC2)c1` gave a remaining binding of 100% (Tyrosine-protein kinase ABL1 (ABL1, Homo sapiens, UniProt P00519, Y253F); binding; 1 µM).
With `C1=C/COCc2cc(ccc2OCCN2CCCC2)Nc2nccc(n2)-c2cccc(c2)COC/1` the remaining binding was 23% (Tyrosine-protein kinase ABL1 (ABL1, Homo sapiens, UniProt P00519, E255K); binding; 0.1 µM).
The remaining binding of `COc1ccc2[nH]c3c4[nH]c5ccc(OC)cc5c4c4c(c3c2c1)C(=O)NC4=O` is reported as 87% (Tyrosine-protein kinase ABL1 (ABL1, Homo sapiens, UniProt P00519, F317I); binding; 1 µM).
The inhibition of `Cc1nc(Nc2ncc(C(=O)Nc3c(C)cccc3Cl)s2)cc(N2CC[C@H](N)C2)n1` is reported as 92% (ABL1; enzyme activity; inhibitor; 1 nM).
`CN1CCN(C(=O)c2ccc(NC(=O)Nc3ccc(N(C)c4ccnc(Nc5ccc(CS(C)(=O)=O)cc5)n4)cc3)cc2)CC1` gave a remaining binding of 9% (Tyrosine-protein kinase ABL1, non-phosphorylated (ABL1, Homo sapiens, UniProt P00519); binding; competition with immobilised ligand; 1 µM).
For `CC#CC(=O)N1CCC[C@H]1c1nc(-c2ccc(C(=O)Nc3ccccn3)cc2)c2c(N)nccn12`, the inhibition was 39% (ABL1 Q252H phosphorylated; enzyme activity; inhibitor; 1 µM).
`COc1ccc2oc(-c3ccc4nc(N)oc4c3)c/c(=N\c3ccccc3NC(=O)CCN)c2c1` has a remaining signal of 100% (Tyrosine-protein kinase ABL1 (ABL1, Homo sapiens, UniProt P00519, M351T); cell-free assay; 1 µM).
`[2H]c1cc(C)c(NC(=O)c2cnc(Nc3cc(N4CC[C@@H](O)C4)nc(C)n3)s2)c(Cl)c1` has an inhibition of 87% (ABL1; enzyme activity; inhibitor; 1 nM).
For `CO[C@@H]1[C@H](N(C)C(=O)c2ccccc2)C[C@H]2O[C@]1(C)n1c3ccccc3c3c4c(c5c6ccccc6n2c5c31)C(=O)NC4`, the inhibition was 13% (Tyrosine-protein kinase ABL1, phosphorylated (ABL1, Homo sapiens, UniProt P00519, M351T); enzyme activity; inhibitor; 1 µM).
The inhibition of `Cc1nc(Nc2ncc(C(=O)Nc3c(C)cccc3Cl)s2)cc(N2CCC(O)CC2)n1` is reported as 83% (ABL1; enzyme activity; inhibitor; 1 nM).
`C[C@H]1CC[C@H](n2c3cnccc3c3cnc(Nc4ccc5c(n4)CCN(C(=O)CO)C5)nc32)CC1` has a remaining binding of 100% (ABL1 phosphorylated; binding; competition with immobilised ligand; 1 µM).
For `Cc1nc(Nc2ncc(C(=O)Nc3c(C)cccc3Cl)s2)cc(N2CC[C@H](O)C2)n1`, the inhibition was 86% (ABL1; enzyme activity; inhibitor; 1 nM).
The remaining binding of `CCCCC(=O)Nc1ccc(-c2ccc3ncn(CCC)c(=O)c3c2)cn1` is reported as 99% (ABL1 Q252H phosphorylated; binding; competition with immobilised ligand; 0.5 µM).
The inhibition of `[2H]c1cc(C)c(NC(=O)c2cnc(Nc3cc(N4CCCCC4)nc(C)n3)s2)c(Cl)c1` is reported as 96% (ABL1; enzyme activity; inhibitor; 1 nM).
The remaining binding of `N#Cc1ccc(NC(=O)Nc2ccccc2)cc1` is reported as 96% (ABL1 phosphorylated; cell-free assay; competition with immobilised ligand; 25 µM).
